Tests used:
Mu-type opioid receptor = Mu-type opioid receptor (Cavia porcellus, UniProt P97266); experiment: Inhibitory potency against Opioid receptor mu 1 in longitudinal muscle preparation of guinea pig ileum; assay type: tissue-based
In short: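 Guinea pig ileum was electrically stimulated to contract, and inhibition was measured at six concentrations per compound, with six to eight assays each. Methionine-enkephalin served as the internal standard in every assay. IC50 was obtained by regression analysis.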

Mus musculus [1] = experiment: Analgesic activity of compound (1.98 nM) in mice after icv administration; assay type: functional
In short: (§1)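 Swiss mice (20–22 g) got icv injections of compound freshly dissolved in saline, in a constant 5 μL. Hind-paw lick latency on a 65 ± 1 °C hot plate was read 15 min after injection. Animals with control latency above 9 s were rejected. Values are mean ± SEM, with n per group.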

[2] = Ratio of IC50 evaluated in GPI to MVD; assay type: functional
In short: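 IC50 values were determined on electrically stimulated guinea pig ileum and on mouse vas deferens. Each used six concentrations with six to eight assays each, methionine-enkephalin as internal standard, and regression analysis. The ratio is GPI IC50 over MVD IC50.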

Mus musculus [3] = species: Mus musculus; experiment: Relative potency of compound verses morphine for analgesic activity in mice; assay type: functional
[4] = target: Delta-type opioid receptor (Mus musculus, UniProt P32300); experiment: Inhibitory potency against delta Opioid receptor delta 1 in longitudinal muscle preparation of mouse vas deferens
Mus musculus [5] = experiment: Analgesic activity of compound (1.46 nM) in mice after icv administration; assay type: functional; in short: as §1
Mus musculus [6] = experiment: Analgesic activity of compound (1.46+naloxone) in mice after icv administration; assay type: functional
In short: (§2)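 Swiss mice (20–22 g) got naloxone 1 mg/kg sc or diprenorphine 0.5 mg/kg sc 15 min before icv compound, given in saline in a constant 5 μL. Hind-paw lick latency on a 65 ± 1 °C hot plate was read 15 min after icv injection. Mice with control latency over 9 s were excluded. Values are mean ± SEM, with n.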

Mus musculus [7] = experiment: Analgesic activity of compound (1.46+diprenorphine) in mice after icv administration; assay type: functional; in short: as §2
Mus musculus [8] = experiment: Analgesic activity of compound (2.66 nM) in mice after icv administration; assay type: functional; in short: as §1
Mus musculus [9] = experiment: Analgesic activity of compound (1.45 nM) in mice after icv administration; assay type: functional; in short: as §1
Mus musculus [10] = experiment: Analgesic activity of compound (1.48 nM) in mice after icv administration; assay type: functional; in short: as §1

Mu-type opioid receptor, sequence (P97266 whole entry): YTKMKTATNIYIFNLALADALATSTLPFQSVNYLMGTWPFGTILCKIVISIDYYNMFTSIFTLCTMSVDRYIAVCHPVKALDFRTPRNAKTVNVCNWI
Delta-type opioid receptor, sequence (P32300 whole entry): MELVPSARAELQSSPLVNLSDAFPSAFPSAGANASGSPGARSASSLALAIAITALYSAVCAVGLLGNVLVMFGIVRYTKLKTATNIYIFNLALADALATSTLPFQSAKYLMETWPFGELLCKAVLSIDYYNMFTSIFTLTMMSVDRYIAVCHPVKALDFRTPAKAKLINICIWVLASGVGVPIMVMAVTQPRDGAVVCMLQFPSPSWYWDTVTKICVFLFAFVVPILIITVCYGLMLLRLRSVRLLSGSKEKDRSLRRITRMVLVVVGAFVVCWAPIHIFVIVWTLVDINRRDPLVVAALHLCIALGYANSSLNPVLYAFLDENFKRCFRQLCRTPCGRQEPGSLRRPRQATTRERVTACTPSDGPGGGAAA

| Molecule | IC50 (Mu-type opioid receptor) | Ratio [2] | Relative potency (Mus musculus [3]) | IC50 [4] | further results |
| --- | --- | --- | --- | --- | --- |
| CSCC[C@H](NC(=O)[C@H](Cc1ccccc1)NC(=O)CNC(=O)CNC(=O)[C@@H](N)Cc1ccc(O)cc1)C(=O)O | 200 nM | – | – | – | – |
| CC(C)CC(C)NC(=O)CNC(=O)[C@H](C)NC(=O)[C@@H](N)Cc1ccc(O)cc1 (stereo not given in full) | 182 nM | 0.15 | 1 | 1220 nM | Hind-paw lick latency time (Mus musculus [1]): 25 s |
| CC(C)C[C@H](NC(=O)[C@H](Cc1ccccc1)NC(=O)CNC(=O)[C@H](CO)NC(=O)[C@@H](N)Cc1ccc(O)cc1)C(=O)N[C@H](C(=O)O)[C@@H](C)O | 360 nM | – | – | – | Hind-paw lick latency time (Mus musculus [5]): 32.6 s; Hind-paw lick latency time (Mus musculus [6]): 10.5 s; Hind-paw lick latency time (Mus musculus [7]): 6.6 s |
| C[C@H](NC(=O)[C@@H](N)Cc1ccc(O)cc1)C(=O)NCC(=O)N(C)[C@@H](Cc1ccccc1)C(=O)N[C@@H](CC[S+](C)[O-])C(=O)O (stereo not given in full) | 7.2 nM | 0.46 | >100 | 15.7 nM | – |
| CC(C)C[C@@H](NC(=O)[C@H](Cc1ccccc1)NC(=O)CNC(=O)[C@@H](C)NC(=O)[C@@H](N)Cc1ccc(O)cc1)C(=O)O [DADLE] | 47.8 nM | – | – | – | – |
| CN1CC[C@]23c4c5ccc(O)c4O[C@H]2[C@@H](O)C=C[C@H]3[C@H]1C5 [MORPHINE] | – | – | – | – | Hind-paw lick latency time (Mus musculus [8]): 25.2 s |
| H-YAGFMT-OH | 240 nM | 220 | 2 | 1.09 nM | Hind-paw lick latency time (Mus musculus [9]): 29.3 s |
| H-YGGFMT-OH | 380 nM | 62 | >0.1 | 6.1 nM | Hind-paw lick latency time (Mus musculus [10]): 6.5 s |
| H-YMGFP-NH2 | 21.9 nM | 0.95 | 25 | 23.1 nM | – |

— ChEMBL document CHEMBL1121721 (J Med Chem, 1981)
